In ChEMBL document CHEMBL2434969, “[(4-Hydroxyl-benzo[4,5]thieno[3,2-c]pyridine-3-carbonyl)-amino]-acetic acid derivatives; HIF prolyl 4-hydroxylase inhibitors as oral erythropoietin secretagogues” (Bioorg Med Chem Lett, 2013):
One block for each compound: values may come before it. Active and inactive are the calls of the source. No cut-off for these calls is given here.

Assays:
[1] = Metabolic stability in mouse microsomes assessed as compound remaining measured at 60 mins; assay type: ADME, Microsome; conditions: read-out: Stability
[2] = Metabolic stability in mouse S9 fraction assessed as compound remaining measured at 60 mins; assay type: ADME; conditions: s9, 1 h
[3] = Half life in CD1 mouse at 4 mg/kg, iv; assay type: ADME, organism-based; parameters: dose 4 mg/kg, route intravenous; conditions: in vivo
[4] = Clearance in CD1 mouse at 4 mg/kg, iv; assay type: ADME, organism-based; parameters: dose 4 mg/kg, route intravenous; conditions: in vivo
[5] = AUC (0 to t) in CD1 mouse at 20 mg/kg, po; assay type: ADME, organism-based; parameters: dose 20 mg/kg, route oral; conditions: plasma
[6] = Bioavailability in CD1 mouse at 4 mg/kg, iv; assay type: ADME, organism-based; conditions: in vivo
[7] = AUC (0 to t) in CD1 mouse at 4 mg/kg, iv; assay type: ADME, organism-based; parameters: dose 4 mg/kg, route intravenous; conditions: plasma
[8] = Tmax in CD1 mouse at 20 mg/kg, po; assay type: ADME, organism-based; parameters: dose 20 mg/kg, route oral; conditions: in vivo
[9] = Cmax in CD1 mouse at 20 mg/kg, po; assay type: ADME, organism-based; parameters: dose 20 mg/kg, route oral; conditions: in vivo
[10] = Metabolic stability in human S9 fraction assessed as compound remaining measured at 60 mins; assay type: ADME; conditions: read-out: Stability
[11] = Volume of distribution at steady state in CD1 mouse at 4 mg/kg, iv; assay type: ADME, organism-based; parameters: dose 4 mg/kg, route intravenous; conditions: in vivo, read-out: Vdss
[12] = Metabolic stability in human microsomes assessed as compound remaining measured at 60 mins; assay type: ADME, Microsome; conditions: read-out: Stability
Mus musculus [13] = test: Anti-anemia activity in ICR mouse assessed as increase in red blood cell count at 50 mg/kg, qd administered for 12 days measured on day 13; assay type: functional, organism-based; parameters: dose 50 mg/kg
Procedure, shortened: (§1)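 Normal male ICR mice, 6 weeks old, dosed once daily for 4 days (QDx4) or 12 days (QDx12) alongside a vehicle group. Mice were split into groups by blood sampling day (D5, D8, D13, D16). Hematocrit, RBC count and Hb were measured in blood. Statistics: P<0.05 and P<0.01 vs vehicle at each sampling time.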

Mus musculus [14] = test: Anti-anemia activity in ICR mouse assessed as increase in hemoglobin level at 50 mg/kg, qd administered for 12 days measured on day 13; assay type: functional, organism-based; parameters: dose 50 mg/kg; procedure, shortened: as §1
Mus musculus [15] = test: Anti-anemia activity in ICR mouse assessed as increase in hematocrit level at 50 mg/kg, qd administered for 4 days measured on day 8; assay type: functional, organism-based; parameters: dose 50 mg/kg; procedure, shortened: as §1
Mus musculus [16] = test: Anti-anemia activity in ICR mouse assessed as increase in hematocrit level at 50 mg/kg, qd administered for 12 days measured on day 13; assay type: functional, organism-based; parameters: dose 50 mg/kg; procedure, shortened: as §1
Mus musculus [17] = test: Anti-anemia activity in ICR mouse assessed as increase in hemoglobin level at 50 mg/kg, qd administered for 4 days measured on day 8; assay type: functional, organism-based; parameters: dose 50 mg/kg; procedure, shortened: as §1
Mus musculus [18] = test: Anti-anemia activity in ICR mouse assessed as increase in red blood cell count at 50 mg/kg, qd administered for 4 days measured on day 8; assay type: functional, organism-based; parameters: dose 50 mg/kg; procedure, shortened: as §1
Mus musculus [19] = test: Anti-anemia activity in ICR mouse assessed as increase in hematocrit level at 50 mg/kg, qd administered for 4 days measured on day 5; assay type: functional, organism-based; parameters: dose 50 mg/kg; procedure, shortened: as §1
Mus musculus [20] = test: Anti-anemia activity in ICR mouse assessed as increase in hemoglobin level at 50 mg/kg, qd administered for 12 days measured on day 16; assay type: functional, organism-based; parameters: dose 50 mg/kg; procedure, shortened: as §1
Mus musculus [21] = test: Anti-anemia activity in ICR mouse assessed as increase in red blood cell count at 50 mg/kg, qd administered for 4 days measured on day 5; assay type: functional, organism-based; parameters: dose 50 mg/kg; procedure, shortened: as §1
Mus musculus [22] = test: Anti-anemia activity in ICR mouse assessed as increase in hemoglobin level at 50 mg/kg, qd administered for 4 days measured on day 5; assay type: functional, organism-based; parameters: dose 50 mg/kg; procedure, shortened: as §1
Mus musculus [23] = test: Anti-anemia activity in ICR mouse assessed as increase in red blood cell count at 50 mg/kg, qd administered for 12 days measured on day 16; assay type: functional, organism-based; parameters: dose 50 mg/kg; procedure, shortened: as §1
Mus musculus [24] = test: Anti-anemia activity in ICR mouse assessed as increase in hematocrit level at 50 mg/kg, qd administered for 12 days measured on day 16; assay type: functional, organism-based; parameters: dose 50 mg/kg; procedure, shortened: as §1

- remaining at 1 h [1]: 68.6%
- Stability [2]: 125.7%
- half-life [3]: 2.79 h
- clearance [4]: 3.92 mL/min/kg
- AUC(0-t) [5]: 53700 ng·h/mL
- bioavailability [6]: 63.2%
- AUC(0-t) [7]: 17000 ng·h/mL
- Tmax [8]: 0.5 h
- Cmax [9]: 15100 ng/mL
- remaining at 1 h [10]: 101%
- Vd [11]: 0.503 L/kg
- remaining at 1 h [12]: 119%
Compound: O=C(O)CNC(=O)c1nc(Cl)c2c(sc3ccccc32)c1O

Compound: O=C(O)CNC(=O)c1nc(Cl)c2ccccc2c1O
- inhibition (Mus musculus [13]): Active
- inhibition (Mus musculus [14]): Active
- inhibition (Mus musculus [15]): Active
- inhibition (Mus musculus [16]): Active
- inhibition (Mus musculus [17]): Active
- inhibition (Mus musculus [18]): Active
- inhibition (Mus musculus [19]): Active
- inhibition (Mus musculus [20]): Active
- inhibition (Mus musculus [21]): Active
- inhibition (Mus musculus [22]): Active
- inhibition (Mus musculus [23]): Active
- inhibition (Mus musculus [24]): Active
